Laboratory results as given in article PMC5346068 (ACS infectious diseases, 2017).
Converted amounts (≈) assume the structure as drawn. “Also recorded” adds a separate entry of the source.

Experiments:
wild-type T. brucei = experiment: Wild-type T. brucei growth inhibition assay; format: cell-based; settings: Trypanosoma brucei, read-out: WT EC50
1433-resistant T. brucei = experiment: microbe, parasite or virus in culture; format: cell-based, Trypanosoma brucei; settings: for EC50: Trypanosoma brucei, read-out: 1433 resistant EC50; for 1433 resistant EC50 / WT EC50: fold shift resistant vs wild-type
T. brucei MetRS = biological target: T1, T. brucei MetRS (Trypanosoma brucei brucei, UniProt Q38C91); experiment: T. brucei MetRS inhibition assay; format: biochemical
T1 sequence (Q38C91 1-773): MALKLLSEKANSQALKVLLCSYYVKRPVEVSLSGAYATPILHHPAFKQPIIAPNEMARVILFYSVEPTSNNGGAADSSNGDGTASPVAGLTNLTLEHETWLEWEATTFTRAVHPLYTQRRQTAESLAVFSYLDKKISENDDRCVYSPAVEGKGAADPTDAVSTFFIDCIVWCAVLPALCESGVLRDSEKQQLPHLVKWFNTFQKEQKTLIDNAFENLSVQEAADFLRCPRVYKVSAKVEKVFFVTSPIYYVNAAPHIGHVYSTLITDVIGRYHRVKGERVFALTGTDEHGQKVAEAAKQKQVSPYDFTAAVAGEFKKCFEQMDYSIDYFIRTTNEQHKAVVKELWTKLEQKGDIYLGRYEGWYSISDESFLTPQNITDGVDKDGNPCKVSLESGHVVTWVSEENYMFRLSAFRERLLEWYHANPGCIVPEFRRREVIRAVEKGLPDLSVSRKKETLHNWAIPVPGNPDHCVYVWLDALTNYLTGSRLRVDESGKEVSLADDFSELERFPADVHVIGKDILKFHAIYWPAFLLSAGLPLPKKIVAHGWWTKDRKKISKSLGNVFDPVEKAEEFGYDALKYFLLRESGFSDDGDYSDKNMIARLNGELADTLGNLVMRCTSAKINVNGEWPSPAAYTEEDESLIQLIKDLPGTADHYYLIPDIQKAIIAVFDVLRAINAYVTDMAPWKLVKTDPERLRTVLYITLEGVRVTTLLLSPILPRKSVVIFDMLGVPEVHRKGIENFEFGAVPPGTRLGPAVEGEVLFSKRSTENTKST

[1] = test system: T. b. brucei (GVR 35 strain); experiment: Murine CNS infection model; format: in vivo, mouse; settings: tail blood; for mice with no detectable parasitemia, day 28: 1 at 20 mg/kg/day days 21-25, Berenil single 40 mg/kg day 21
How it was run: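 Mice were infected on day 0 with T. b. brucei GVR 35, in two groups of 5, and checked for parasitemia on day 14. The control group got a single 40 mg/kg Berenil dose on day 21, then vehicle (DMSO in PBS) on days 22–25. The treated group got test compound at 20 mg/kg/day on days 21–25 and again on days 28–32. Tail blood was examined on days 14, 28, 35, 39 and 43.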

Aqueous solubility = format: physicochemical
T. brucei rhodesiense = T. brucei rhodesiense mouse model of HAT; cited from earlier work
[2] = Human plasma protein binding; format: in vitro ADME
T. brucei = T. brucei in vitro growth inhibition; format: cell-based; settings: Trypanosoma brucei, read-out: T. brucei EC50
logD 7.4 = format: physicochemical; settings: pH 7.4
[3] = Mouse plasma and brain pharmacokinetics; format: in vivo, female BALB/c mice; settings: female, BALB/c, brain, ip, 10 mg/kg
How it was run: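 Female BALB/c mice received a single intraperitoneal 10 mg/kg dose of test compound. Drug levels were measured in plasma and brain, and the brain-to-plasma ratio and brain concentration were taken at the 24 h time point.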

[4] = Human liver microsome clearance; format: in vitro ADME; settings: liver microsomes
Rat hepatocyte clearance = format: in vitro ADME; settings: rat hepatocytes
[5] = MRC5-SV2 human lung cell toxicity; format: cell-based; settings: MRC5-SV2 human lung cells

N=C(N)c1ccc(OCCCCCOc2ccc(C(=N)N)cc2)cc1 [Pentamidine, reference compound]
EC50 (wild-type T. brucei): 1.5 ± 0.2 nM
EC50 (1433-resistant T. brucei): 1.1 ± 0.1 nM
1433 resistant EC50 / WT EC50 (1433-resistant T. brucei): 0.73
T. brucei MetRS inhibition (T. brucei MetRS; up to 10 µM): no T. brucei MetRS inhibition; also recorded: does not inhibit T. brucei MetRS

CC(=O)NCC(=O)O.CC(=O)NCC(=O)O.N=C(N)c1ccc(N=NNc2ccc(C(=N)N)cc2)cc1 [Berenil]
mice with no detectable parasitemia, day 28 [1]: no detectable levels of parasitemia
parasitemia, day 39 [1]: no detectable levels of parasitemia
mice showing a relapse, day 43 ([1]; day 43, group of 5 mice): 2

OCCn1c(CNCCCNc2nc3ccccc3[nH]2)cc2c(Cl)cc(Cl)cc21 [Compound 1, 2-(2-(((3-((1H–Benzo[d]imidazol-2-yl)amino)propyl)amino)methyl)-4,6-dichloro-1H–indol-1-yl)ethan-1-ol]
solubility (Aqueous solubility): 6.33 µM (≈ 2.74 µg/mL)
EC50 (wild-type T. brucei): 0.13 ± 0.01 nM
mice with no detectable parasitemia, day 28 [1]: 3/5
parasitemia, day 39 [1]: full relapse of parasites in the blood
efficacy in bloodstream infection mouse model (T. brucei rhodesiense): cured a bloodstream infection
fraction unbound [2]: < 0.001
EC50 (1433-resistant T. brucei): 14 ± 1 nM
1433 resistant EC50 / WT EC50 (1433-resistant T. brucei): 108
EC50 (T. brucei): 0.96 nM
IC50 (T. brucei MetRS): < 25 nM
logD (logD 7.4): 4
concentration at 24 h [3]: 31.6 ng/g
microsomal CLint [4]: 24 µL/min/mg
Rat Hepatocyte Clint (Rat hepatocyte clearance): 24.9 µL/min/10^6
EC50 [5]: 12000 nM
